Assay results from ChEMBL document CHEMBL1156338 (J Med Chem, 2010).
Calls of active or inactive are those of the source. The calls are words filed in the database; no cut-off is given here.

How the values were obtained:
[1] = target: T1, Mitogen-activated protein kinase 13 (Homo sapiens, UniProt O15264); assay: Inhibition of p38delta
T1 sequence (O15264 whole entry): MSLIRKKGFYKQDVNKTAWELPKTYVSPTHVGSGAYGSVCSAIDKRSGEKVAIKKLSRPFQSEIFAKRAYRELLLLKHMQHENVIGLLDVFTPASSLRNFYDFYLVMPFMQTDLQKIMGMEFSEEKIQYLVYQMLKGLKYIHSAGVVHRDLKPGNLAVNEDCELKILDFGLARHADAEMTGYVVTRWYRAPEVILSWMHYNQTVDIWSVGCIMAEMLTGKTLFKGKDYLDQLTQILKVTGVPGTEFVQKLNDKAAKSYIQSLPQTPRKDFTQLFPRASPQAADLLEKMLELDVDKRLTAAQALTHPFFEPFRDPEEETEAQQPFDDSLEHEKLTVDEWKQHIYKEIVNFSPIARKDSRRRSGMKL

[2] = Half life in Sprague-Dawley rat at 2 mg/kg, iv; assay type: ADME, organism-based; parameters: dose 2 mg/kg, route intravenous; settings: in vivo
Cytochrome P450 3A4 = Cytochrome P450 3A4 (Homo sapiens, UniProt P08684); assay: Inhibition of CYP3A4 in human liver microsomes; assay type: ADME, Microsome
[3] = Trough plasma concentration in porcine type 2 collagen-induced arthritis Lewis rat model at 0.01 to 1 mg/kg, po after 24 hrs; assay type: ADME, organism-based; parameters: dose 0.01-1 mg/kg, route oral
Blood = assay: Inhibition of IL-8 production in TNFalpha challenged human whole blood after 16 to 18 hrs; assay type: functional, tissue-based; settings: Homo sapiens, Blood; read-out: IC50
Method in brief: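 Heparinized blood from healthy nonmedicated donors, 50% final in RPMI 1640 with 10% human AB serum. Ten-point compound titration preincubated 1 h at 37 C, 5% CO2, then TNF-alpha 1 nM final added for 16-18 h. Plasma IL-8 measured by electrochemiluminescent antibody sandwich assay; IC50 is the mean of at least three independent dose-response curves.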

in vitro = settings: human, Caco-2
V79 = assay: Genotoxicity in Chinese hamster V79 cells by micronucleus test; assay type: toxicity, cell-based, Cricetulus griseus
Rattus norvegicus = assay: Antiarthritic activity against porcine type 2 collagen-induced arthritis Lewis rat model assessed as area under the paw swelling curve at 0.01 to 1 mg/kg, po relative to control; assay type: functional, organism-based
Method in brief: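 Lewis rats immunized by intradermal porcine type II collagen emulsified 1:1 in incomplete Freund's adjuvant. Grouped at disease onset (day 0, 10-12 days post-immunization). Oral dosing once daily for 7 days in 15% HPBCD, 1% HPMC, 1% Pluronic F68, pH 2.2. Paw diameter measured daily days 0-7.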

[4] = target: T2, Platelet-derived growth factor receptor alpha (Homo sapiens, UniProt P16234); assay: Binding affinity to PDGFRalpha
Cytochrome P450 1A2 = target: T3, Cytochrome P450 1A2 (Homo sapiens, UniProt P05177); assay: Induction of CYP1A2 in human hepatocytes at 25 uM; assay type: ADME, cell-based, Hepatocyte
T3 sequence (P05177 whole entry): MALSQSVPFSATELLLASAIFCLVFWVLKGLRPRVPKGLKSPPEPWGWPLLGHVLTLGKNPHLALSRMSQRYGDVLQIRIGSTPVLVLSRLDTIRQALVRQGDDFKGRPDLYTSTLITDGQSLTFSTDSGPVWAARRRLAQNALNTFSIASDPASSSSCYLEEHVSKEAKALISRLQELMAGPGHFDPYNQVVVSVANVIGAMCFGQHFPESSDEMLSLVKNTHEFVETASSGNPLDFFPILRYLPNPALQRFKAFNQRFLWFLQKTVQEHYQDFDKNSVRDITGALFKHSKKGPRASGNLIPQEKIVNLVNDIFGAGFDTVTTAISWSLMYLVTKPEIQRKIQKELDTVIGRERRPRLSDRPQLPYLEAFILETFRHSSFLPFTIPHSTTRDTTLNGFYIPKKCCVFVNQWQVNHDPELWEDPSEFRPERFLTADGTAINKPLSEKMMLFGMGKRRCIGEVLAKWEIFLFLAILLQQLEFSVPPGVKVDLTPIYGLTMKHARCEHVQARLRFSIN

[5] = Oral bioavailability in Sprague-Dawley rat at 2 mg/kg; assay type: ADME, organism-based; settings: in vivo
[6] = Plasma protein binding in human by ultrafiltration method; assay type: ADME, cell-free; settings: read-out: PPB (converted)
[7] = Cmax in porcine type 2 collagen-induced arthritis Lewis rat model at 0.01 to 1 mg/kg, po; assay type: ADME, organism-based; parameters: dose 0.01-1 mg/kg, route oral; settings: in vivo
[8] = target: T2, Platelet-derived growth factor receptor alpha; assay: Inhibition of PDGFRalpha at 1 uM relative to control
[9] = Volume of distribution at steady state in Sprague-Dawley rat at 2 mg/kg, iv; assay type: ADME, organism-based; parameters: dose 2 mg/kg, route intravenous; settings: in vivo, read-out: Vdss

T2 sequence (P16234 whole entry): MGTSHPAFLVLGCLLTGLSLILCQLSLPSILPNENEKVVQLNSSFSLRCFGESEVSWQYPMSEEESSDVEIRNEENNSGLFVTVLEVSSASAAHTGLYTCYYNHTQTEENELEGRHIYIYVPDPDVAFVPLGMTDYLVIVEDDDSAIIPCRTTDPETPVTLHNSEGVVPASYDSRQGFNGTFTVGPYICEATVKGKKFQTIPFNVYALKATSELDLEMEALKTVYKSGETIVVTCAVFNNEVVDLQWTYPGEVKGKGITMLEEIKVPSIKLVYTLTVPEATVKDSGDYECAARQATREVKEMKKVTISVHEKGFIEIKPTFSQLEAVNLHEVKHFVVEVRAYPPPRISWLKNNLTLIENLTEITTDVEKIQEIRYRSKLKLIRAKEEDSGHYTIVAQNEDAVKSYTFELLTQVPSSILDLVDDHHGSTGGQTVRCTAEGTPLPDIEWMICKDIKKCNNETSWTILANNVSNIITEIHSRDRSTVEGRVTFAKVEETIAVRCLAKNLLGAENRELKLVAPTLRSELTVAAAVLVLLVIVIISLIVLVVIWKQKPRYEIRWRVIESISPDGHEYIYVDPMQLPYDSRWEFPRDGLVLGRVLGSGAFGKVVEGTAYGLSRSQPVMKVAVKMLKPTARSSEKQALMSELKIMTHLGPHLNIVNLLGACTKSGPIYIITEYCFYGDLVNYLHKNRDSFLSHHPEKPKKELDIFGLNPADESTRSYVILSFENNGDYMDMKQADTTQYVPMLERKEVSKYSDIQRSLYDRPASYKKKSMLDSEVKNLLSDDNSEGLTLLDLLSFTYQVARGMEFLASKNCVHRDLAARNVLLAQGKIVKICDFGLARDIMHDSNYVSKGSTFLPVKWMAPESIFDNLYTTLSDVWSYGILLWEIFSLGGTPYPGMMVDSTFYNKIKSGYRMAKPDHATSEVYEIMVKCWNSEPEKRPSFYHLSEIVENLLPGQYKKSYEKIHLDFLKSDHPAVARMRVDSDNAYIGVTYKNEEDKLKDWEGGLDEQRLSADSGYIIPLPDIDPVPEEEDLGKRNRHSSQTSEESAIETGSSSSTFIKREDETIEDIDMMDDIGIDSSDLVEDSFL
Chain of Cytochrome P450 3A4 (P08684 whole entry): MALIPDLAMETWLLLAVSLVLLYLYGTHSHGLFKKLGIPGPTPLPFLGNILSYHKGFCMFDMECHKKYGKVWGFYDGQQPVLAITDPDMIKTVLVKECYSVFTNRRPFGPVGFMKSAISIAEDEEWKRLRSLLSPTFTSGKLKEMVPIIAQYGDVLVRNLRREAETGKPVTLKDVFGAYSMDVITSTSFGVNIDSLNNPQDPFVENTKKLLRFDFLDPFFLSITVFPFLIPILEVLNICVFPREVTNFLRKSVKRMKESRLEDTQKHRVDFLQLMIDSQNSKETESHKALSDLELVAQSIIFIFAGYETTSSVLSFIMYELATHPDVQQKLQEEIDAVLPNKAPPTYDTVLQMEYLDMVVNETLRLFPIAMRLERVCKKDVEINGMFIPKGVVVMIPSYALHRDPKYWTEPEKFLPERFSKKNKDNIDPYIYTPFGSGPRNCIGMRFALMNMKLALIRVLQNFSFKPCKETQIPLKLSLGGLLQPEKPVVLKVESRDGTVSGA

Cc1ccc(C(=O)NC2CC2)cc1-c1cc2cnn(-c3c(F)cccc3F)c2n(C)c1=O
Ki [1]: 2100 nM | half-life [2]: 2.7 h | IC50 (Cytochrome P450 3A4): > 25000 nM | concentration at 24 h [3]: 4.4 nM | IC50 (Blood): 1.7 nM | Papp B→A (in vitro): 27 ×10⁻⁶ cm/s | Activity (V79): Non-toxic | Activity (Rattus norvegicus): Active | Kd [4]: 1100 nM | Activity (Cytochrome P450 1A2): Not Active | bioavailability [5]: 43% | fraction unbound [6]: 0.079 | Cmax [7]: 11 nM | inhibition [8]: < 50% | Vd [9]: 0.837 L/kg
